Assay results: paper PMC9065995 (RSC Advances, 2019)
≈ marks a conversion by molar mass, not a printed value. Starred links: 1 amine or outer side, 2 acyl side, 3 side chain; linkers in the order of their positions; H or OH if unused. Positions of bridges follow the written chain, without caps; N, C: chain ends. Non-standard residues stand in square brackets, D forms with d. Residues, ends and D or L forms follow the SMILES beside them. Chains are numbered I, II in the order given. Actinocin(9to1) = Cc1c2oc3c(C)ccc(C(=O)[*:1])c3nc-2c(C(=O)[*:2])c(N)c1=O; NMeV = CN[C@H](C(=O)O)C(C)C; Sar = CNCC(=O)O

Experiments:
Assay type in all cases: cell-based
U-87 MG = assay: SRB cytostatic activity assay, U-87 MG; details: Homo sapiens, 72 h, read-out: Cytostatic activity IC50 U-87 MG
Method in brief: (§1)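 Media were EMEM (KB, HepG2, U-87), RPMI 1640 (HeLa), F-12K (A-549), DMEM (MCF-7) and fibroblast growth medium (HDF), all with 10% FBS, at 37 °C and 5% CO2. About 10^4 cells/well grew 24 h, then test compound was added at 0.1–20 μg mL−1 (six levels) for 72 h. Cells were TCA-fixed 1 h at 4 °C, stained with 0.4% SRB, solubilised in Tris, read at A490; IC50, N = 3.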

HeLa = assay: SRB cytostatic activity assay, HeLa; details: Homo sapiens, 72 h, read-out: Cytostatic activity IC50 HeLa
Method in brief: as §1

HDF = assay: SRB cytostatic activity assay, normal control HDF; details: 72 h, read-out: Cytostatic activity IC50 HDF
Method in brief: as §1

A-549 = assay: SRB cytostatic activity assay, A-549; details: Homo sapiens, A549, 72 h, read-out: Cytostatic activity IC50 A-549
Method in brief: as §1

HepG2 = assay: SRB cytostatic activity assay, HepG2; details: Homo sapiens, HepG2, 72 h, read-out: Cytostatic activity IC50 HepG2
Method in brief: as §1

KB = assay: SRB cytostatic activity assay, KB; details: Homo sapiens, 72 h, read-out: Cytostatic activity IC50 KB
Method in brief: as §1

IC50 (U-87 MG) [µg/mL] | IC50 (HeLa) [µg/mL] | IC50 (A-549) [µg/mL] | IC50 (HepG2) [µg/mL] | IC50 (KB) [µg/mL] | Structure (SMILES) | IC50 (HDF) [µg/mL]
0.92 ± 0.59 (≈ 0.733 µM) | 1.13 ± 0.01 (≈ 0.9 µM) | 1.03 ± 0.83 (≈ 0.82 µM) | 1.19 ± 0.02 (≈ 0.948 µM) | 1.07 ± 0.05 (≈ 0.852 µM) | Cc1c2oc3c(C)ccc(C(=O)N[C@@H]4C(=O)N[C@H](C(C)C)C(=O)N5CCC[C@H]5C(=O)N(C)CC(=O)N(C)[C@@H](C(C)C)C(=O)O[C@@H]4C)c3nc-2c(C(=O)N[C@@H]2C(=O)N[C@H](C(C)C)C(=O)N3CCC[C@H]3C(=O)N(C)CC(=O)N(C)[C@@H](C(C)C)C(=O)O[C@@H]2C)c(N)c1=O [Actinomycin, Actinomycin D] (I: T[dV]P[Sar][NMeV] / II: T[dV]P[Sar][NMeV]; ester I:1-I:C, II:1-II:C; linker I:N-II:N via Actinocin(9to1)) | 2.28 ± 0.11 (≈ 1.82 µM)
1.03 ± 0.25 (≈ 4.23 µM) | 1.4 ± 0.08 (≈ 5.76 µM) | 1.17 ± 0.21 (≈ 4.81 µM) | 1.49 ± 0.04 (≈ 6.13 µM) | 0.95 ± 0.02 (≈ 3.91 µM) | Nc1ccn([C@@H]2O[C@H](CO)[C@@H](O)[C@@H]2O)c(=O)n1 [Cytarabine] | 1.94 ± 0.01 (≈ 7.98 µM)
